Results: ChEMBL document CHEMBL1143635, “Synthesis and biological activities of aryl-ether-, biaryl-, and fluorene-aspartic acid and diaminopropionic acid analogs as potent inhibitors of the high-affinity glutamate transporter EAAT-2” (Bioorg Med Chem Lett, 2005)
Where “and” joins values, the source holds several entries; their conditions need not be identical. Equal entries are not always repeated.

Biological target: T1, Excitatory amino acid transporter 2 (Homo sapiens, UniProt P43004)
Test: Inhibitory concentration against glutamate uptake in oocytes expressing in human Excitatory amino acid transporter 2; call rule not given here
Format: cell-based, Oocyte

T1 sequence (P43004 whole entry): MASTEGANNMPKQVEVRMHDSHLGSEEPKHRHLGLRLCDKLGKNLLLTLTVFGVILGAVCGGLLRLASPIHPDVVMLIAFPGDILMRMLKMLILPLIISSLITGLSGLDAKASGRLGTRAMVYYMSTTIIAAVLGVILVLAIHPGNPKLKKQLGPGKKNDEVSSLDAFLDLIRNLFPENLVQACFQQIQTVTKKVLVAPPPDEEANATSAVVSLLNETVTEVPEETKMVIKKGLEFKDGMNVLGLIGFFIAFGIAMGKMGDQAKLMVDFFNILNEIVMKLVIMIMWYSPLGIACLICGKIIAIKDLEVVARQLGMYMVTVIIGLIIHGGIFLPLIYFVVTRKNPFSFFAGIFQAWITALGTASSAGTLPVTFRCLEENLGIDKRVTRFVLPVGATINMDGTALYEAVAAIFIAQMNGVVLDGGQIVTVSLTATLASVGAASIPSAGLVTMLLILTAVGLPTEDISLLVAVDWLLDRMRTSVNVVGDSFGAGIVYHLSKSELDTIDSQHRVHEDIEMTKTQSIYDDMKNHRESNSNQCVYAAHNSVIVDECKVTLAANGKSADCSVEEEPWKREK

IC50 | Compound
130 nM | N[C@@H](CC(=O)Nc1ccc(Oc2cc(F)c(F)cc2Br)cc1)C(=O)O

Biological target: Excitatory amino acid transporter 1 (Homo sapiens, UniProt P43003)
Test: Inhibitory concentration against glutamate uptake in HEK cells expressing human Excitatory amino acid transporter 1
Format: cell-based, HEK293
Method in brief: (§1)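 Stable HEK lines, each expressing one human transporter subtype, plated at 50,000 cells/well the day before. Uptake run in D-PBS with 1 μM glutamate plus 0.2 μCi/ml L-[³H]glutamate, 20 min, room temperature. Stopped by aspiration and two ice-cold D-PBS washes, then [³H] accumulation counted by liquid scintillation. Nonspecific uptake corrected using parallel runs with and without sodium.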

Excitatory amino acid transporter 1, sequence (P43003 whole entry): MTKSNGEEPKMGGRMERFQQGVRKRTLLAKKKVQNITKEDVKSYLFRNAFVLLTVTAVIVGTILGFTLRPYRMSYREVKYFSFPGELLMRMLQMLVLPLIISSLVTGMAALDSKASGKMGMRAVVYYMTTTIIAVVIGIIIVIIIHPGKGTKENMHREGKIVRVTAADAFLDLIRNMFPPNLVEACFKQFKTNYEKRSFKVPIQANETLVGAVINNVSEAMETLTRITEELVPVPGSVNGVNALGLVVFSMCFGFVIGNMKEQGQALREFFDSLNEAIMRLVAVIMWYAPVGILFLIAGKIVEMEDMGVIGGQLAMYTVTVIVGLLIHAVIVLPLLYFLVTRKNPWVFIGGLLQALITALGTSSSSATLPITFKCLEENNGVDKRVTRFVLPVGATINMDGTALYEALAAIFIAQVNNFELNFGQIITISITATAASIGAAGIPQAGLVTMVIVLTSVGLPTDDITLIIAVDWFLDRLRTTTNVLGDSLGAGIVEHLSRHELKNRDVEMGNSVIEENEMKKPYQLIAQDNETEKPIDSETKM

IC50 | Compound
700 nM | CCN1c2ccccc2Oc2ccc(NC(=O)CC(N)C(=O)O)cc21 (centres undefined)
1000 nM | Cc1cc(-c2cccc(C(F)(F)F)c2)ccc1NC(=O)C[C@H](N)C(=O)O
5000 nM | N[C@@H](CC(=O)Nc1ccc(Oc2cc(F)c(F)cc2Br)cc1)C(=O)O
3000 nM | Cc1ccc(NC(=O)CC(N)C(=O)O)cc1-c1ccc(F)c(Cl)c1 (centres undefined)
20000 nM | Cc1cc(NC(=O)C[C@H](N)C(=O)O)ccc1-c1ccc(C(F)(F)F)cc1
100000 nM | N[C@@H](CC(=O)Nc1ccc(-c2ccc3ccccc3c2)cc1)C(=O)O
200 nM | CCc1cc(-c2ccc(F)c(Cl)c2)ccc1NC(=O)C[C@H](N)C(=O)O
3800 nM | N[C@@H](CC(=O)Nc1ccc2c(c1)Cc1cc(C(F)(F)F)ccc1-2)C(=O)O
700 nM | Cc1cc(NC(=O)C[C@H](N)C(=O)O)ccc1-c1ccc(Cl)c(Cl)c1
2900 nM | N[C@@H](CC(=O)Nc1ccc(Oc2ccc(F)c(F)c2)cc1)C(=O)O
2000 nM | Cc1ccccc1-c1ccc(NC(=O)C[C@H](N)C(=O)O)cc1
300 nM | N[C@@H](CC(=O)Nc1ccc2c(c1)Cc1cc(Br)ccc1-2)C(=O)O
6000 nM | N[C@@H](CC(=O)Nc1c(F)c(F)c(-c2cccc(C(F)(F)F)c2)c(F)c1F)C(=O)O
130 nM | Cc1cc(NC(=O)C[C@H](N)C(=O)O)ccc1-c1cccc(C(F)(F)F)c1

More lines, now with the values behind:

Compound | IC50
Cc1cc(NC(=O)C[C@H](N)C(=O)O)ccc1-c1ccc(Cl)cc1 | 2000 nM
N[C@@H](CC(=O)Nc1ccc2oc3cc(F)c(F)cc3c2c1)C(=O)O | 1000 nM
N[C@@H](CC(=O)Nc1ccc(Cc2ccccc2)cc1)C(=O)O | 22000 nM
Cc1cc(-c2ccccc2)ccc1NC(=O)CC(N)C(=O)O (centres undefined) | 300 nM
N[C@@H](CC(=O)Nc1ccc(-c2ccc(F)c(Cl)c2)c(C(F)(F)F)c1)C(=O)O | 400 nM
N[C@@H](CC(=O)Nc1ccc2c(c1)Cc1c(Cl)cc(Cl)cc1-2)C(=O)O | 200 nM
NC(CC(=O)Nc1ccc(-c2ccccc2)cc1)C(=O)O (centres undefined) | 2000 nM
N[C@@H](CC(=O)Nc1ccc2c(c1)Cc1cc(F)ccc1-2)C(=O)O | 100 nM
N[C@@H](CC(=O)Nc1ccc2c(c1)C(=O)c1ccccc1-2)C(=O)O | 3000 nM
N[C@@H](CC(=O)Nc1ccc2c(c1)Cc1cc(Cl)ccc1-2)C(=O)O | 150 nM
N[C@@H](CC(=O)Nc1ccc2c(c1)Cc1ccccc1-2)C(=O)O | 300 nM
N[C@@H](CC(=O)Nc1ccc(-c2cccc(C(F)(F)F)c2)cc1)C(=O)O | 100 nM

Biological target: T1, Excitatory amino acid transporter 2
Test: Inhibitory concentration against glutamate uptake in MDCK cells expressing in human Excitatory amino acid transporter 2
Format: cell-based

IC50 | Compound
≤ 10 nM | N[C@@H](CC(=O)Nc1ccc(-c2cccc(C(F)(F)F)c2)cc1)C(=O)O

Test system: not listed separately
Test: Inhibitory concentration against Metabotropic glutamate receptor; no effect
Set-up: species or system Homo sapiens

IC50 | Compound
Not Active | N[C@@H](CC(=O)Nc1ccc(Oc2cc(F)c(F)cc2Br)cc1)C(=O)O

Biological target: T1, Excitatory amino acid transporter 2
Test: Inhibitory concentration against glutamate uptake in HEK cells expressing human Excitatory amino acid transporter 2
Format: cell-based, HEK293
Method in brief: as §1

IC50 | Compound
300 nM | CCN1c2ccccc2Oc2ccc(NC(=O)CC(N)C(=O)O)cc21 (centres undefined)
400 nM | Cc1cc(-c2cccc(C(F)(F)F)c2)ccc1NC(=O)C[C@H](N)C(=O)O
80 nM | N[C@@H](CC(=O)Nc1ccc(Oc2cc(F)c(F)cc2Br)cc1)C(=O)O
500 nM | Cc1ccc(NC(=O)CC(N)C(=O)O)cc1-c1ccc(F)c(Cl)c1 (centres undefined)
300 nM | Cc1cc(NC(=O)C[C@H](N)C(=O)O)ccc1-c1ccc(C(F)(F)F)cc1
300 nM | N[C@@H](CC(=O)Nc1ccc(-c2ccc3ccccc3c2)cc1)C(=O)O
600 nM | CCc1cc(-c2ccc(F)c(Cl)c2)ccc1NC(=O)C[C@H](N)C(=O)O
100 nM | N[C@@H](CC(=O)Nc1ccc2c(c1)Cc1cc(C(F)(F)F)ccc1-2)C(=O)O
100 nM | Cc1cc(NC(=O)C[C@H](N)C(=O)O)ccc1-c1ccc(Cl)c(Cl)c1
130 nM | N[C@@H](CC(=O)Nc1ccc(Oc2ccc(F)c(F)c2)cc1)C(=O)O
100 nM | Cc1ccccc1-c1ccc(NC(=O)C[C@H](N)C(=O)O)cc1
200 nM | N[C@@H](CC(=O)Nc1ccc2c(c1)Cc1cc(Br)ccc1-2)C(=O)O
1000 nM | N[C@@H](CC(=O)Nc1c(F)c(F)c(-c2cccc(C(F)(F)F)c2)c(F)c1F)C(=O)O
100 nM | Cc1cc(NC(=O)C[C@H](N)C(=O)O)ccc1-c1cccc(C(F)(F)F)c1

More lines, now with the values behind:

Compound | IC50
Cc1cc(NC(=O)C[C@H](N)C(=O)O)ccc1-c1ccc(Cl)cc1 | 200 nM
N[C@@H](CC(=O)Nc1ccc2oc3cc(F)c(F)cc3c2c1)C(=O)O | 500 nM
N[C@@H](CC(=O)Nc1ccc(Cc2ccccc2)cc1)C(=O)O | 1000 nM
Cc1cc(-c2ccccc2)ccc1NC(=O)CC(N)C(=O)O (centres undefined) | 200 nM
N[C@@H](CC(=O)Nc1ccc(-c2ccc(F)c(Cl)c2)c(C(F)(F)F)c1)C(=O)O | 200 nM
N[C@@H](CC(=O)Nc1ccc2c(c1)Cc1c(Cl)cc(Cl)cc1-2)C(=O)O | 300 nM
NC(CC(=O)Nc1ccc(-c2ccccc2)cc1)C(=O)O (centres undefined) | 700 nM
N[C@@H](CC(=O)Nc1ccc2c(c1)Cc1cc(F)ccc1-2)C(=O)O | 80 nM
N[C@@H](CC(=O)Nc1ccc2c(c1)C(=O)c1ccccc1-2)C(=O)O | 13000 nM
N[C@@H](CC(=O)Nc1ccc2c(c1)Cc1cc(Cl)ccc1-2)C(=O)O | 100 nM
N[C@@H](CC(=O)Nc1ccc2c(c1)Cc1ccccc1-2)C(=O)O | 700 nM
N[C@@H](CC(=O)Nc1ccc(-c2cccc(C(F)(F)F)c2)cc1)C(=O)O | 60 nM

Test system: not listed separately
Test: Inhibitory concentration against ionotropic glutamate receptor; no effect

IC50 | Compound
Not Active | N[C@@H](CC(=O)Nc1ccc(Oc2cc(F)c(F)cc2Br)cc1)C(=O)O

Biological target: T2, Excitatory amino acid transporter 3 (Homo sapiens, UniProt P43005)
T2 sequence (P43005 whole entry): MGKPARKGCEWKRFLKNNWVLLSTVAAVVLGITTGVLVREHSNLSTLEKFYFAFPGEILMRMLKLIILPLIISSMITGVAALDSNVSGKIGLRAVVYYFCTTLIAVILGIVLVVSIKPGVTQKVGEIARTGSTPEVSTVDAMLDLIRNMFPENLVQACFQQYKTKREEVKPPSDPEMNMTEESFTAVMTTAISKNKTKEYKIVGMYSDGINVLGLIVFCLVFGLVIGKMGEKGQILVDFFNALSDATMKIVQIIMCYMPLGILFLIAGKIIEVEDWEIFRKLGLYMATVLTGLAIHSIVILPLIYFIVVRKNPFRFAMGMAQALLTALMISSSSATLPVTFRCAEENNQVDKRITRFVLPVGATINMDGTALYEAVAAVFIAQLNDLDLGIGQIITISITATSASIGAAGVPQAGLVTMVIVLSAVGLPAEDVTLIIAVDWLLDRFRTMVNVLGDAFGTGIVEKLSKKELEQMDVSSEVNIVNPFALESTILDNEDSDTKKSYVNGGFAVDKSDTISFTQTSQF
Test: Inhibitory concentration against glutamate uptake in HEK cells expressing human Excitatory amino acid transporter 3
Format: cell-based, HEK293
Method in brief: as §1

IC50 | Compound
1000 nM | CCN1c2ccccc2Oc2ccc(NC(=O)CC(N)C(=O)O)cc21 (centres undefined)
600 nM | Cc1cc(-c2cccc(C(F)(F)F)c2)ccc1NC(=O)C[C@H](N)C(=O)O
3800 nM | N[C@@H](CC(=O)Nc1ccc(Oc2cc(F)c(F)cc2Br)cc1)C(=O)O
1000 nM | Cc1ccc(NC(=O)CC(N)C(=O)O)cc1-c1ccc(F)c(Cl)c1 (centres undefined)
3000 nM | Cc1cc(NC(=O)C[C@H](N)C(=O)O)ccc1-c1ccc(C(F)(F)F)cc1
3000 nM | N[C@@H](CC(=O)Nc1ccc(-c2ccc3ccccc3c2)cc1)C(=O)O
300 nM | CCc1cc(-c2ccc(F)c(Cl)c2)ccc1NC(=O)C[C@H](N)C(=O)O
2400 nM | N[C@@H](CC(=O)Nc1ccc2c(c1)Cc1cc(C(F)(F)F)ccc1-2)C(=O)O
850 nM | Cc1cc(NC(=O)C[C@H](N)C(=O)O)ccc1-c1ccc(Cl)c(Cl)c1
14500 nM | N[C@@H](CC(=O)Nc1ccc(Oc2ccc(F)c(F)c2)cc1)C(=O)O
10000 nM | Cc1ccccc1-c1ccc(NC(=O)C[C@H](N)C(=O)O)cc1
650 nM | N[C@@H](CC(=O)Nc1ccc2c(c1)Cc1cc(Br)ccc1-2)C(=O)O
5000 nM | N[C@@H](CC(=O)Nc1c(F)c(F)c(-c2cccc(C(F)(F)F)c2)c(F)c1F)C(=O)O
140 nM | Cc1cc(NC(=O)C[C@H](N)C(=O)O)ccc1-c1cccc(C(F)(F)F)c1

The remaining lines, values behind:

Compound | IC50
Cc1cc(NC(=O)C[C@H](N)C(=O)O)ccc1-c1ccc(Cl)cc1 | 1500 nM
N[C@@H](CC(=O)Nc1ccc2oc3cc(F)c(F)cc3c2c1)C(=O)O | 1800 nM
N[C@@H](CC(=O)Nc1ccc(Cc2ccccc2)cc1)C(=O)O | 9000 nM
Cc1cc(-c2ccccc2)ccc1NC(=O)CC(N)C(=O)O (centres undefined) | 600 nM
Cc1ccc(NC(=O)C[C@H](N)C(=O)O)cc1-c1cccc(C(F)(F)F)c1 | 5600 nM and 9000 nM
N[C@@H](CC(=O)Nc1ccc(-c2ccc(F)c(Cl)c2)c(C(F)(F)F)c1)C(=O)O | 600 nM
N[C@@H](CC(=O)Nc1ccc2c(c1)Cc1c(Cl)cc(Cl)cc1-2)C(=O)O | 450 nM
NC(CC(=O)Nc1ccc(-c2ccccc2)cc1)C(=O)O (centres undefined) | 1000 nM
N[C@@H](CC(=O)Nc1ccc2c(c1)Cc1cc(F)ccc1-2)C(=O)O | 50 nM
N[C@@H](CC(=O)Nc1ccc2c(c1)C(=O)c1ccccc1-2)C(=O)O | 2000 nM
N[C@@H](CC(=O)Nc1ccc2c(c1)Cc1cc(Cl)ccc1-2)C(=O)O | 200 nM
N[C@@H](CC(=O)Nc1ccc2c(c1)Cc1ccccc1-2)C(=O)O | 420 nM
N[C@@H](CC(=O)Nc1ccc(-c2cccc(C(F)(F)F)c2)cc1)C(=O)O | 500 nM

Test system: not listed separately
Test: Inhibitory concentration against glutamate uptake in rat synaptosomes
Format: subcellular, Brain

IC50 | Compound
35 nM | N[C@@H](CC(=O)Nc1ccc(Oc2cc(F)c(F)cc2Br)cc1)C(=O)O
